Experimental data as given in PMC11480350 (Nature Communications, 2024).
Blank lines part the entries; values can stand above or below the molecule they belong to. Where a SMILES comes first, the peptide text is derived from it. Where no end group is shown, it is not given here. [ ]: non-standard residue; d: D form. The star is where a group is joined. pS = N[C@@H](COP(=O)(O)O)C(=O)O; Cbz = O=C(OCc1ccccc1)*

Experiments:
SCMC = assay: Strep pull-down of 14-3-3 paralogs; assay type: binding, mouse; details: Strep-Tactin pull-down, purified SCMC and 14-3-3 paralogs, SDS-PAGE
Procedure, shortened: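 SCMC was expressed in Sf9 cells for 60 h at 27 °C: His-MATER 1–1059, Strep-TLE6 48–581, Strep-FLOPED 1–164, Strep-FILIA 1–124 or 1–256. It was purified by Ni-NTA, anion exchange and Superose 6. GST-14-3-3 paralogs came from E. coli, were 3C-cleaved, and went through anion exchange and Superdex 200. Proteins were mixed with SCMC or buffer control and captured on Strep-Tactin at 4 °C. Washes contained 0.5% NP-40 and elution used 50 mM biotin. Read-out was SDS-PAGE/immunoblot.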

mouse 14-3-3γ = assay: 14-3-3γ degradation, immunoblotting in HEK-293F cells; assay type: cell-based
14-3-3γ [1] = target: T1, 14-3-3γ (Mus musculus, UniProt P61982); assay: Isothermal titration calorimetry; assay type: binding; details: ITC, 25 °C, pH 7.5, 3 independent experiments
T1 sequence (P61982 1-247): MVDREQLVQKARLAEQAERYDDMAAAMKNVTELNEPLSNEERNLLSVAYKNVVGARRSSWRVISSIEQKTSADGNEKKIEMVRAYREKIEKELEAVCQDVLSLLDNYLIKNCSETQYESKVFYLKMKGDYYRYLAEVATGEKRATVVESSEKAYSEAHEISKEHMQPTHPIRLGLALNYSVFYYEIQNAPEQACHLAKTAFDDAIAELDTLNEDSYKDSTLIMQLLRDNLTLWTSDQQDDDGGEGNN
Procedure, shortened: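 Mouse 14-3-3γ was expressed in E. coli as a GST fusion and purified on glutathione resin. The tag was cut with 3C protease, then the protein was polished by anion exchange and Superdex 200. TLE6 phosphopeptides were titrated into 14-3-3γ (e.g., 1.3 mM peptide into 50 μM protein). Data were corrected for dilution heat and curve-fitted for Kd. Three independent titrations, mean ± S.D.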

Mouse zygotes = assay: Early embryonic development of zygotes with PKA inhibitor; assay type: cell-based; details: H89 20 μM, commencing from 72 h pHCGi
14-3-3γ [2] = target: 14-3-3γ (UniProt P61982); assay: anti-Flag; details: reference: wild-type TLE6
[3] = target: His-tagged 14-3-3γ (mouse) (UniProt P61982); assay: ITC

binding to the SCMC (SCMC): most potent binding partner
Molecule: 14-3-3γ: mouse 14-3-3 paralog γ (1–247 aa)

Molecule: C[C@@H]1C[C@@H]([C@H](O)CC2CC(=O)NC(=O)C2)C(=O)[C@@H](C)C1 [cycloheximide]
level of exogenous mouse 14-3-3γ (mouse 14-3-3γ; cycloheximide 100 μg/ml): gradually degraded

binding to 14-3-3γ (in words) (14-3-3γ [1]): cannot bind to 14-3-3γ
Molecule: TLE6 (203–214): wild-type TLE6 peptide, residues 203–214 (QPRHRNSLSDSA)

Molecule: O=S(=O)(NCCNC/C=C/c1ccc(Br)cc1)c1cccc2cnccc12 [H89]
progression of early embryonic development (Mouse zygotes): markedly retarded

Molecule: CC(C)C[C@@H](C=O)NC(=O)[C@H](CC(C)C)NC(=O)[C@H](CC(C)C)NC(=O)OCc1ccccc1 [MG132] (Cbz-Leu-Leu-Leu-aldehyde)
decrease in the protein level of 14-3-3γ (mouse 14-3-3γ; MG132 20 μM with cycloheximide 100 μg/ml): effectively rescued

binding against the reference (14-3-3γ [2]; sites S209): weaker
Molecule: TLE6 (from UniProt Q9WVB3) S209A

binding against the reference (14-3-3γ [2]; sites S139): weaker
Molecule: TLE6 (from UniProt Q9WVB3) S139A

binding to 14-3-3γ (in words) (14-3-3γ [1]): cannot bind to 14-3-3γ
Molecule: TLE6 (133–144): wild-type TLE6 peptide, residues 133–144 (TRRRFLSESDEL)

binding to 14-3-3γ (in words) (14-3-3γ [1]): cannot bind to 14-3-3γ
Molecule: TLE6 (217–228) pS223: phosphopeptide of TLE6 residues 217–228 carrying phosphorylated Ser223 (FLIKSP[pS]ALLDY)

Kd [3]: 315 µM
Molecule: QPRHRN[pS]LSDSA [TLE6 (203–214) pS209 phosphopeptide]

Kd [3]: 55.8 µM
Molecule: TRRRFL[pS]ESDEL [TLE6 (133–144) pS139 phosphopeptide]
